Tests used:
[1] = molecular target: T1, Polyunsaturated fatty acid 5-lipoxygenase (Rattus norvegicus, UniProt P12527); experiment: In vitro inhibition of 5-lipoxygenase in RBL-1 cells; type: cell-based
T1 sequence (P12527 whole entry): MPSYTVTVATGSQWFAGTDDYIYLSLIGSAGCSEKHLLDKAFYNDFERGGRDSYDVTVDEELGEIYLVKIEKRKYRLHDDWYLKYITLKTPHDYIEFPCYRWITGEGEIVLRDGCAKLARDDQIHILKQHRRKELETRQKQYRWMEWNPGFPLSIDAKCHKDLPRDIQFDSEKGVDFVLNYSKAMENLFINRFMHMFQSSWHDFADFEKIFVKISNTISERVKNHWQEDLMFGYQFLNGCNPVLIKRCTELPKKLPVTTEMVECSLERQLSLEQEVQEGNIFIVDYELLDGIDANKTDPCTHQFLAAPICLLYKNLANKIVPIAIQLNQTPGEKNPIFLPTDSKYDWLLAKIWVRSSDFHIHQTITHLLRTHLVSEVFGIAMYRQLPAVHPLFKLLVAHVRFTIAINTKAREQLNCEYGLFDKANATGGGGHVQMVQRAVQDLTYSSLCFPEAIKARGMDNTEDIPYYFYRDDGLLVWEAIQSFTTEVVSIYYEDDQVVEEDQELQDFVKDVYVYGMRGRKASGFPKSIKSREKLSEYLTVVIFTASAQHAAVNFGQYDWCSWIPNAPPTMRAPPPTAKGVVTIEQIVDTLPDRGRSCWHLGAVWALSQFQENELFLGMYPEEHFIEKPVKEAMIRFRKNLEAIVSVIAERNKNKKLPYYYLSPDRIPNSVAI
Summary of the method: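 The enzyme was 5-lipoxygenase in the 2000g supernatant of RBL-1 cell homogenate. IC50 is reported with 95% confidence limits.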

Rattus norvegicus [2] = species on record: Rattus norvegicus; experiment: Effective dosage to inhibit leukotriene biosynthesis in rat peritoneal anaphylaxis model; type: functional
Summary of the method: (§1)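 Rats were primed ip with rabbit antibody to bovine serum albumin and challenged ip with BSA 3 h later. Inhibitors were given orally by gavage 1 h before challenge. Rats were killed 15 min after challenge, and peritoneal fluid leukotrienes were measured by radioimmunoassay. ED50 is given with 95% confidence limits. Percent inhibition at a fixed dose is the mean ± SEM (n = 8).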

Rattus norvegicus [3] = experiment: Plasma concentration after 1 hr of peroral administration at 100 mg/kg was determined in rats; type: functional, organism-based; design: dose 100 mg/kg
Summary of the method: (§2)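 Rats received 100 mg/kg orally by gavage. Blood was drawn from a lateral tail vein at the set times, and plasma was separated by centrifugation. Proteins were precipitated with methanol, and compound was quantified by HPLC with UV detection at its absorbance maximum. Values are the average of two determinations ± range.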

Rattus norvegicus [4] = experiment: Plasma concentration after 3h of peroral administration at 100 mg/kg was determined in rats; type: functional, organism-based; design: dose 100 mg/kg; summary of the method: as §2
Rattus norvegicus [5] = experiment: Plasma concentration after 6 hr of peroral administration at 100 mg/kg was determined in rats; type: functional, organism-based; design: dose 100 mg/kg; summary of the method: as §2
Rattus norvegicus [6] = experiment: Percentage inhibition of leukotriene biosynthesis in rat peritoneal anaphylaxis model at 100 mg/kg; type: functional; summary of the method: as §1

## CC(=O)N(O)C(C)c1ccc(CC(C)C)cc1 (stereo not drawn)
[1]
  IC50: 420 nM
Rattus norvegicus [2]
  ED50: 24 mg/kg
Rattus norvegicus [3]
  Plasma concentration: 21 µM
Rattus norvegicus [4]
  Plasma concentration: 10 µM
Rattus norvegicus [5]
  Plasma concentration: 5 µM

## CC(C)Cc1ccc(C(C)C(=O)N(C)O)cc1 (stereo not drawn)
[1]
  IC50: 290 nM
Rattus norvegicus [6]
  inhibition in vivo at 100 mg/kg: 65%
Rattus norvegicus [3]
  Plasma concentration: < 9 µM
Rattus norvegicus [4]
  Plasma concentration: < 9 µM
Rattus norvegicus [5]
  Plasma concentration: < 9 µM

## CC(C(=O)N(C)O)c1ccc2ccccc2c1 (stereo not drawn)
[1]
  IC50: 590 nM
Rattus norvegicus [3]
  Plasma concentration: 37 µM
Rattus norvegicus [4]
  Plasma concentration: 13 µM
Rattus norvegicus [5]
  Plasma concentration: 1.4 µM

## CC(=O)N(O)C(C)c1ccc2ccccc2c1 (stereo not drawn)
[1]
  IC50: 540 nM
Rattus norvegicus [2]
  ED50: 19 mg/kg
Rattus norvegicus [3]
  Plasma concentration: 91 µM
Rattus norvegicus [4]
  Plasma concentration: 26 µM
Rattus norvegicus [5]
  Plasma concentration: 33 µM

## CCCCOc1ccc(C(C)N(O)C(C)=O)cc1 (stereo not drawn)
[1]
  IC50: 790 nM
Rattus norvegicus [2]
  ED50: 17 mg/kg
Rattus norvegicus [3]
  Plasma concentration: 92 µM
Rattus norvegicus [4]
  Plasma concentration: 71 µM
Rattus norvegicus [5]
  Plasma concentration: 13 µM

## CCCCOc1ccc(C(C)C(=O)N(C)O)cc1 (stereo not drawn)
[1]
  IC50: 780 nM
Rattus norvegicus [6]
  inhibition in vivo at 100 mg/kg: 62%
Rattus norvegicus [3]
  Plasma concentration: 58 µM
Rattus norvegicus [4]
  Plasma concentration: 7.3 µM
Rattus norvegicus [5]
  Plasma concentration: 3.2 µM

## CC(C(=O)N(C)O)c1ccc(OCc2ccccc2)cc1 (stereo not drawn)
Rattus norvegicus [2]
  ED50: 40 mg/kg
Rattus norvegicus [3]
  Plasma concentration: 8 µM
Rattus norvegicus [4]
  Plasma concentration: 5.8 µM
Rattus norvegicus [5]
  Plasma concentration: 3.8 µM

## CC(=O)N(O)C(C)c1ccc(OCc2ccccc2)cc1 (stereo not drawn)
[1]
  IC50: 370 nM
Rattus norvegicus [2]
  ED50: 8 mg/kg
Rattus norvegicus [3]
  Plasma concentration: 110 µM
Rattus norvegicus [4]
  Plasma concentration: 140 µM
Rattus norvegicus [5]
  Plasma concentration: 95 µM

Reference: ChEMBL document CHEMBL1123959, “Orally active hydroxamic acid inhibitors of leukotriene biosynthesis” (J Med Chem, 1988)
